From ChEMBL document CHEMBL4673181, “An investigation of the antileishmanial properties of semi-synthetic saponins” (RSC Med Chem, 2020)

What was measured:
Leishmania mexicana [1] = experiment: Antileishmanial activity against axenic amastigote stage of Leishmania mexicana (MNYC/BZ/62/M379) assessed as induction of parasite killing incubated for 24 hrs by alamar blue dye based fluorescence analysis; assay type: functional; conditions: read-out: ED50 (the source's name)
Outline: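 L. mexicana axenic amastigotes (from promastigotes by pH/temperature shift; Schneider's with 20% HIFBS) at 4x10⁵ mL⁻¹, exposed to three-fold dilutions from 50 μM to 0.21 μM for 24 h at 33 °C in sealed plates. alamarBlue then added for another 24 h, fluorescence read at 560/600 nm. Amphotericin B (50 μM) positive, DMSO negative control. Duplicates on four occasions, EC₅₀ fitted.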

[2] = Cytotoxicity against mouse RAW264.7 cells assessed as induction of cell killing incubated for 24 hrs by alamar blue dye based fluorescence analysis; conditions: read-out: ED50
Outline: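 Mouse macrophages seeded at 2.5×10^5 mL⁻¹ in DMEM/10% HIFBS, 24 h at 37 °C, 5% CO₂. Then washed and held 24 h in DMEM/2% HIFBS. Compounds 100 μM to 0.41 μM in 2% HIFBS medium for 24 h. alamarBlue 4 h, then fluorescence at 560/600 nm. Cycloheximide (50 μM) positive, DMSO negative control. EC₅₀ derived.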

[3] = Selectivity index, ratio of ED50 for mouse RAW264.7 cells to ED50 for antileishmanial activity against axenic amastigote stage of Leishmania mexicana (MNYC/BZ/62/M379); assay type: toxicity; conditions: read-out: Ratio ED50
Outline: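 Selectivity index calculated as EC₅₀ in RAW macrophages (24 h alamarBlue cytotoxicity assay) divided by EC₅₀ against axenic L. mexicana amastigotes.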

Leishmania mexicana [4] = experiment: Antileishmanial activity against axenic amastigote stage of Leishmania mexicana (MNYC/BZ/62/M379) assessed as inhibition of parasite proliferation at 50 uM incubated for 24 hrs by alamar blue dye based fluorescence analysis; assay type: functional
Outline: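 Primary single-point screen at 50 μM, in duplicate. Axenic L. mexicana amastigotes at 4x10⁵ mL⁻¹ incubated with compound 24 h at 33 °C in sealed plates, then alamarBlue for a further 24 h at the same temperature. Viability read by fluorescence at 560/600 nm against amphotericin B (50 μM) and DMSO controls.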

Leishmania mexicana [5] = experiment: Antileishmanial activity against axenic amastigote stage of Leishmania mexicana (MNYC/BZ/62/M379) infected in mouse RAW264.7 cells assessed as induction of parasite killing incubated for 24 hrs by alamar blue dye based fluorescence analysis; assay type: functional
Outline: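 RAW264.7 cells seeded at 2.5x10⁵ mL⁻¹ in DMEM with 10% HIFBS for 24 h at 37 °C, 5% CO₂, then infected with axenic amastigotes at 25x10⁵ mL⁻¹ in DMEM with 2% HIFBS for 24 h. Washed 5x, compound added for 24 h. Cells lysed with 0.05% SDS, then grown in Schneider's (pH7, 15% HIFBS) 48 h at 26 °C. alamarBlue 4 h, fluorescence 560/600 nm. Triplicate, three occasions.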

With `COC(=O)[C@]12CCC(C)(C)C[C@H]1C1=CC[C@@H]3[C@@]4(C)CC[C@@H]5O[C@H](c6ccccc6C(=O)O)OC[C@@]5(C)[C@@H]4CC[C@@]3(C)[C@]1(C)CC2` the EC50 (Leishmania mexicana [1]) was 10 µM, the CC50 at 24 h [2] was 4.8 µM and the selectivity ratio [3] was 0.5. The inhibition at 50 µM (Leishmania mexicana [4]) was at least 95%.
Molecule `CC1(C)CC[C@]2(C(=O)O)CC[C@]3(C)C(=CC[C@@H]4[C@@]5(C)CC[C@@H]6O[C@H](C[C@H]7O[C@H](CO)[C@@H](O)[C@H](O)[C@H]7O)OC[C@@]6(C)[C@@H]5CC[C@]43C)[C@@H]2C1` has an EC50 (Leishmania mexicana [1]) of 7.5 µM, a CC50 at 24 h [2] of 36.7 µM and a selectivity ratio [3] of 4.9. For the same molecule, the inhibition at 50 µM (Leishmania mexicana [4]) was at least 95%.
With `CO[C@H]1O[C@H]([C@@H]2OC[C@@]3(C)[C@@H]4CC[C@]5(C)[C@H](CC=C6[C@@H]7CC(C)(C)CC[C@]7(C(=O)O)CC[C@]65C)[C@@]4(C)CC[C@@H]3O2)[C@@H](O)[C@H](O)[C@H]1O` the EC50 (Leishmania mexicana [1]) was 6 µM, the CC50 at 24 h [2] was 29.7 µM and the selectivity ratio [3] was 5. The inhibition at 50 µM (Leishmania mexicana [4]) was at least 95%.
Molecule `CC(=O)OC[C@@]1(C)[C@@H]2CC[C@]3(C)[C@H](CC=C4[C@@H]5CC(C)(C)CC[C@]5(NC(=O)N5CCCC5)CC[C@]43C)[C@@]2(C)CC[C@@H]1O` has an EC50 (Leishmania mexicana [1]) of 10.4 µM, a CC50 at 24 h [2] of 10.9 µM and a selectivity ratio [3] of 1. It also gave an inhibition at 50 µM (Leishmania mexicana [4]) of at least 95%.
Molecule `CC1(C)CC[C@]2(C(=O)O)CC[C@]3(C)C(=CC[C@@H]4[C@@]5(C)CC[C@H](OC(=O)CCC(=O)O)[C@@](C)(COC(=O)CCC(=O)O)[C@@H]5CC[C@]43C)[C@@H]2C1` has an EC50 (Leishmania mexicana [1]) of 2.3 µM, a CC50 at 24 h [2] of over 100 µM and an ED50 (Leishmania mexicana [5]) of over 50 µM. It also gave a selectivity ratio [3] of over 44 and an inhibition at 50 µM (Leishmania mexicana [4]) of at least 95%.
Work on `CC1(C)CC[C@]2(C(=O)O)CC[C@]3(C)C(=CC[C@@H]4[C@@]5(C)CC[C@H](O)[C@@](C)(C=O)[C@@H]5CC[C@]43C)[C@@H]2C1` yielded an EC50 (Leishmania mexicana [1]) of 9.6 µM, a CC50 at 24 h [2] of 36.6 µM and a selectivity ratio [3] of 3.8. For the same molecule, the inhibition at 50 µM (Leishmania mexicana [4]) was at least 95%.
With `CC1(C)CC[C@]2(C(=O)O)CC[C@]3(C)C(=CC[C@@H]4[C@@]5(C)CC[C@@H]6O[C@H]([C@H](O)[C@@H](O)[C@H](O)CO)OC[C@@]6(C)[C@@H]5CC[C@]43C)[C@@H]2C1` the EC50 (Leishmania mexicana [1]) was 9.7 µM, the CC50 at 24 h [2] was 29.2 µM and the selectivity ratio [3] was 3. The inhibition at 50 µM (Leishmania mexicana [4]) was at least 95%.
With `CC1(C)CC[C@]2(C(=O)O)CC[C@]3(C)C(=CC[C@@H]4[C@@]5(C)CC[C@@H]6O[C@H]([C@H](O)[C@@H](O)[C@@H](O)CO)OC[C@@]6(C)[C@@H]5CC[C@]43C)[C@@H]2C1` the EC50 (Leishmania mexicana [1]) was 14.6 µM and the inhibition at 50 µM (Leishmania mexicana [4]) was at least 95%.
With `COC(=O)[C@]12CCC(C)(C)C[C@H]1C1=CC[C@@H]3[C@@]4(C)CC[C@@H]5O[C@H]([C@H](O)[C@@H](O)[C@H](O)[C@H](O)CO)OC[C@@]5(C)[C@@H]4CC[C@@]3(C)[C@]1(C)CC2` the EC50 (Leishmania mexicana [1]) was 9.5 µM, the CC50 at 24 h [2] was 10.2 µM and the selectivity ratio [3] was 1.1. For the same molecule, the inhibition at 50 µM (Leishmania mexicana [4]) was at least 95%.
In the case of `COC(=O)[C@]12CCC(C)(C)C[C@H]1C1=CC[C@@H]3[C@@]4(C)CC[C@H](O)[C@@](C)(CO)[C@@H]4CC[C@@]3(C)[C@]1(C)CC2`, the EC50 (Leishmania mexicana [1]) is reported as 12 µM and the inhibition at 50 µM (Leishmania mexicana [4]) is reported as at least 95%.
Work on `CC1(C)CC[C@]2(C(=O)OCC(=O)c3ccccc3)CC[C@]3(C)C(=CC[C@@H]4[C@@]5(C)CC[C@H](O)[C@@](C)(CO)[C@@H]5CC[C@]43C)[C@@H]2C1` yielded an EC50 (Leishmania mexicana [1]) of 45.9 µM and an inhibition at 50 µM (Leishmania mexicana [4]) of at least 95%.
Molecule `C[C@H](O)[C@H]1OC(C[C@@H]2OC[C@@]3(C)[C@@H]4CC[C@]5(C)[C@H](CC=C6[C@@H]7CC(C)(C)CC[C@]7(C(=O)O)CC[C@]65C)[C@@]4(C)CC[C@@H]3O2)[C@@H](O)[C@@H]1O` (some centres undefined) has an EC50 (Leishmania mexicana [1]) of 10.3 µM, a CC50 at 24 h [2] of 30.2 µM and a selectivity ratio [3] of 2.9. The inhibition at 50 µM (Leishmania mexicana [4]) was at least 95%.
With `CCOP(=O)(OCC)OC[C@@]1(C)[C@@H]2CC[C@]3(C)[C@H](CC=C4[C@@H]5CC(C)(C)CC[C@]5(NC(=O)N5CCOCC5)CC[C@]43C)[C@@]2(C)CC[C@@H]1O` the EC50 (Leishmania mexicana [1]) was 19.3 µM and the inhibition at 50 µM (Leishmania mexicana [4]) was at least 95%.
Molecule `CC1(C)CC[C@]2(NC(=O)NCCN)CC[C@]3(C)C(=CC[C@@H]4[C@@]5(C)CC[C@@H]6OC(C)(C)OC[C@@]6(C)[C@@H]5CC[C@]43C)[C@@H]2C1` has an EC50 (Leishmania mexicana [1]) of over 50 µM and an inhibition at 50 µM (Leishmania mexicana [4]) of at least 95%.
Molecule `CC1(C)CC[C@]2(NC(=O)N3CCC[C@H]3C(=O)O)CC[C@]3(C)C(=CC[C@@H]4[C@@]5(C)CC[C@@H]6OC(C)(C)OC[C@@]6(C)[C@@H]5CC[C@]43C)[C@@H]2C1` has an EC50 (Leishmania mexicana [1]) of 0.9 µM, a CC50 at 24 h [2] of 5.4 µM and a selectivity ratio [3] of 6. The inhibition at 50 µM (Leishmania mexicana [4]) was at least 95%.
In the case of `CC1(C)CC[C@]2(C(=O)O)CC[C@]3(C)C(=CC[C@@H]4[C@@]5(C)CC[C@H](O[C@@H]6O[C@H](CO)[C@@H](O)[C@H](O)[C@H]6O)[C@@](C)(CO)[C@@H]5CC[C@]43C)[C@@H]2C1` [Hederagenin-3-O-beta-D-glucopyranoside], the EC50 (Leishmania mexicana [1]) is reported as over 50 µM and the inhibition at 50 µM (Leishmania mexicana [4]) is reported as at least 95%.
Molecule `CC1(C)CC[C@]2(C(=O)O)CC[C@]3(C)C(=CC[C@@H]4[C@@]5(C)CC[C@H](O[C@@H]6OC[C@H](O)[C@H](O)[C@H]6O)[C@@](C)(CO)[C@@H]5CC[C@]43C)[C@@H]2C1` has an EC50 (Leishmania mexicana [1]) of over 50 µM and an inhibition at 50 µM (Leishmania mexicana [4]) of at least 95%.
Molecule `CC1(C)CC[C@]2(C(=O)OCN3C(=O)c4ccccc4C3=O)CC[C@]3(C)C(=CC[C@@H]4[C@@]5(C)CC[C@H](O)[C@@](C)(CO)[C@@H]5CC[C@]43C)[C@@H]2C1` has an EC50 (Leishmania mexicana [1]) of 17.8 µM and an inhibition at 50 µM (Leishmania mexicana [4]) of at least 95%.
Molecule `CC1(C)CC[C@]2(C(=O)O)CC[C@]3(C)C(=CC[C@@H]4[C@@]5(C)CC[C@@H]6O[C@H]([C@H](O)[C@@H](O)[C@H](O)[C@H](O)CO)OC[C@@]6(C)[C@@H]5CC[C@]43C)[C@@H]2C1` has an EC50 (Leishmania mexicana [1]) of 4.5 µM, a CC50 at 24 h [2] of 29.6 µM and a selectivity ratio [3] of 6.7. For the same molecule, the inhibition at 50 µM (Leishmania mexicana [4]) was at least 95%.
For `CC1(C)CC[C@]2(C(=O)OCc3ccc([N+](=O)[O-])cc3)CC[C@]3(C)C(=CC[C@@H]4[C@@]5(C)CC[C@H](O)[C@@](C)(CO)[C@@H]5CC[C@]43C)[C@@H]2C1`, the EC50 (Leishmania mexicana [1]) was 36.2 µM and the inhibition at 50 µM (Leishmania mexicana [4]) was at least 95%.
`CC(=O)OC[C@H](OC(C)=O)[C@H](OC(C)=O)[C@@H](OC(C)=O)[C@@H]1OC[C@@]2(C)[C@@H]3CC[C@]4(C)[C@H](CC=C5[C@@H]6CC(C)(C)CC[C@]6(C(=O)O)CC[C@]54C)[C@@]3(C)CC[C@@H]2O1` gave an EC50 (Leishmania mexicana [1]) of 7.2 µM, a CC50 at 24 h [2] of 11.1 µM and a selectivity ratio [3] of 1.5. It also gave an inhibition at 50 µM (Leishmania mexicana [4]) of at least 95%.
Work on `CC1(C)CC[C@]2(C(=O)O)CC[C@]3(C)C(=CC[C@@H]4[C@@]5(C)CC[C@@H]6O[C@H](C[C@H]7O[C@H](CO)[C@H](O)[C@H](O)[C@H]7O)OC[C@@]6(C)[C@@H]5CC[C@]43C)[C@@H]2C1` yielded an EC50 (Leishmania mexicana [1]) of 21.7 µM and an inhibition at 50 µM (Leishmania mexicana [4]) of at least 95%.
